From ChEMBL document CHEMBL4811231, “Discovery and structural optimization of 3-O-β-chacotriosyl oleanane-type triterpenoids as potent entry inhibitors of SARS-CoV-2 virus infections” (Eur J Med Chem, 2021)

Columns and labels:
[1] = Cytotoxicity against human 293T/ACE2 cells measured after 48 hrs by MTT assay; assay type: cell-based; settings: 293t/ace2, 48 h
In short: (§1)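 MTT assay on monolayers of 293T-ACE2 or Vero-E6 cells. Cells were rinsed with PBS and exposed to compound for 48 h, then given 0.5 mg/mL MTT for 4 h at 37 °C. Formazan was dissolved in DMSO and absorbance read at 570 nm.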

[2] = Selectivity index, ratio of CC50 for cytotoxicity against human 293T/ACE2 cells to IC50 for SARS-CoV-2 spike glycoprotein S inhibition; assay type: toxicity, cell-based; settings: read-out: Selectivity Index
Vero E6 [3] = experiment: Antiviral activity against SARS-CoV-2 Wuhan-HU-1 infection on African green monkey Vero E6 cells assessed by viral nucleoprotein expression at 0.55 to 15 uM measured after 48 hrs by DAPI staining based indirect immunoflourescence microscopy relative to control; assay type: functional, cell-based; settings: Severe acute respiratory syndrome-related coronavirus, dose 0.55-15 µM
[4] = Antiviral activity against SARS-CoV-2 Wuhan-HU-1 preincubated for 1 hr with African green monkey VeroE6 cells assessed as inhibition of viral infection by measuring total RNA after 24 hrs by qPCR analysis; assay type: functional, cell-based, Vero E6; settings: Severe acute respiratory syndrome-related coronavirus, Wuhan-HU-1, Vero C1008
Vero C1008 = experiment: Cytotoxicity against African Green monkey Vero E6 cells measured after 48 hrs by MTT assay; assay type: cell-based; settings: chlorocebus sabaeus, vero c1008, 48 h; in short: as §1
[5] = Inhibition of SARS-CoV-2 spike glycoprotein S1 binding to human ACE2 receptor in co-transfected human HEK293T cells at 40 uM measured by Co-immunoprecipitation based Western blot assay; assay type: cell-based, Severe acute respiratory syndrome-related coronavirus
In short: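 293T cells were co-transfected with ACE2-Flag and SARS-S plasmids, and total protein was extracted after 48 h. Lysates were immunoprecipitated overnight with protein A Sepharose and anti-Flag antibody (mouse IgG as control). Proteins were run on 10% PAGE and blotted with anti-Flag and anti-SARS-CoV-S antibodies plus an HRP secondary.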

[6] = Binding affinity to SARS-CoV-2 spike glycoprotein S1 measured by Surface plasmon resonance; parameters: species or system Severe acute respiratory syndrome-related coronavirus
In short: (§2)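 Compound was immobilised on the chip by photo-crosslinking. Recombinant SARS-CoV-2 S-trimer, S1 or S2 protein was injected at a series of concentrations in PBST (0.1% Tween 20, pH 7.4) at 4 °C. Binding lasted 600 s and dissociation 360 s, at 0.5 µL/s. The chip was regenerated with glycine-HCl pH 2.0.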

[7] = Binding affinity to SARS-CoV-2 spike glycoprotein S2 measured by Surface plasmon resonance; parameters: species or system Severe acute respiratory syndrome-related coronavirus; in short: as §2
Vero E6 [8] = experiment: Inhibition of SARS-CoV-2 spike glycoprotein S2 in human HEK293T cells transfected with pAAV-IRES-GFP-SARS-CoV-2 S assessed as inhibition of membrane fusion to african green monkey Vero E6 cells […] pretreated at 2.5 to 20 uM for 30 mins measured after 24 hrs by cell-cell fusion based fluorescence microscopy; settings: Severe acute respiratory syndrome-related coronavirus, dose 2.5-20 µM
In short: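 Effector HEK-293T cells were transfected with pAAV-IRES-GFP-SARS-CoV-2 S, or with empty pAAV-IRES-GFP as vehicle. They were pretreated with compound for 30 min and overlaid on Vero-E6 target cells seeded 6 h earlier (20,000/well). After 24 h, three random fields were imaged by fluorescence microscopy.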

SMILES | CC50 [1] [µM] | selectivity ratio [2] | also measured
COc1ccc(NC(=O)[C@]23CCC(C)(C)C[C@H]2C2=CC[C@@H]4[C@@]5(C)CC[C@H](O[C@@H]6O[C@H](CO)[C@@H](O[C@@H]7O[C@@H](C)[C@H](O)[C@@H](O)[C@H]7O)[C@H](O)[C@H]6O[C@@H]6O[C@@H](C)[C@H](O)[C@@H](O)[C@H]6O)C(C)(C)[C@@H]5CC[C@@]4(C)[C@]2(C)CC3)cc1 | > 100 | > 10 | –
COc1cccc(NC(=O)[C@]23CCC(C)(C)C[C@H]2C2=CC[C@@H]4[C@@]5(C)CC[C@H](O[C@@H]6O[C@H](CO)[C@@H](O[C@@H]7O[C@@H](C)[C@H](O)[C@@H](O)[C@H]7O)[C@H](O)[C@H]6O[C@@H]6O[C@@H](C)[C@H](O)[C@@H](O)[C@H]6O)C(C)(C)[C@@H]5CC[C@@]4(C)[C@]2(C)CC3)c1 | > 100 | > 12 | –
C[C@@H]1O[C@@H](O[C@H]2[C@H](O[C@H]3CC[C@]4(C)[C@H]5CC=C6[C@@H]7CC(C)(C)CC[C@]7(C(=O)N(C)Cc7ccccc7)CC[C@@]6(C)[C@]5(C)CC[C@H]4C3(C)C)O[C@H](CO)[C@@H](O[C@@H]3O[C@@H](C)[C@H](O)[C@@H](O)[C@H]3O)[C@@H]2O)[C@H](O)[C@H](O)[C@H]1O | 37.6 | 4.84 | –
C[C@@H]1O[C@@H](O[C@H]2[C@H](O[C@H]3CC[C@]4(C)[C@H]5CC=C6[C@@H]7CC(C)(C)CC[C@]7(C(=O)NCc7ccccc7)CC[C@@]6(C)[C@]5(C)CC[C@H]4C3(C)C)O[C@H](CO)[C@@H](O[C@@H]3O[C@@H](C)[C@H](O)[C@@H](O)[C@H]3O)[C@@H]2O)[C@H](O)[C@H](O)[C@H]1O | > 100 | > 22.9 | inhibition (Vero E6 [3]): Dose-Dependent Effect; IC50 [4]: 0.97 µM; Activity (Vero C1008): Non-Toxic; Kd [5]: Active; Kd [6]: 3690 µM; Kd [7]: 2.16 µM; inhibition (Vero E6 [8]): Dose-Dependent Effect
C[C@@H]1O[C@@H](O[C@H]2[C@H](O[C@H]3CC[C@]4(C)[C@H]5CC=C6[C@@H]7CC(C)(C)CC[C@]7(C(=O)Nc7ccccc7)CC[C@@]6(C)[C@]5(C)CC[C@H]4C3(C)C)O[C@H](CO)[C@@H](O[C@@H]3O[C@@H](C)[C@H](O)[C@@H](O)[C@H]3O)[C@@H]2O)[C@H](O)[C@H](O)[C@H]1O | 33.5 | 1.85 | –
C[C@@H]1O[C@@H](O[C@H]2[C@H](O[C@H]3CC[C@]4(C)[C@H]5CC=C6[C@@H]7CC(C)(C)CC[C@]7(C(=O)NCc7ccccc7F)CC[C@@]6(C)[C@]5(C)CC[C@H]4C3(C)C)O[C@H](CO)[C@@H](O[C@@H]3O[C@@H](C)[C@H](O)[C@@H](O)[C@H]3O)[C@@H]2O)[C@H](O)[C@H](O)[C@H]1O | > 100 | > 17.6 | –
C[C@@H]1O[C@@H](O[C@H]2[C@H](O[C@H]3CC[C@]4(C)[C@H]5CC=C6[C@@H]7CC(C)(C)CC[C@]7(C(=O)NCCc7ccccc7)CC[C@@]6(C)[C@]5(C)CC[C@H]4C3(C)C)O[C@H](CO)[C@@H](O[C@@H]3O[C@@H](C)[C@H](O)[C@@H](O)[C@H]3O)[C@@H]2O)[C@H](O)[C@H](O)[C@H]1O | > 100 | > 13.6 | –
COc1ccccc1CNC(=O)[C@]12CCC(C)(C)C[C@H]1C1=CC[C@@H]3[C@@]4(C)CC[C@H](O[C@@H]5O[C@H](CO)[C@@H](O[C@@H]6O[C@@H](C)[C@H](O)[C@@H](O)[C@H]6O)[C@H](O)[C@H]5O[C@@H]5O[C@@H](C)[C@H](O)[C@@H](O)[C@H]5O)C(C)(C)[C@@H]4CC[C@@]3(C)[C@]1(C)CC2 | 33.4 | 2 | –
C[C@@H]1O[C@@H](O[C@H]2[C@H](O[C@H]3CC[C@]4(C)[C@H]5CC=C6[C@@H]7CC(C)(C)CC[C@]7(C(=O)NCc7ccccc7Cl)CC[C@@]6(C)[C@]5(C)CC[C@H]4C3(C)C)O[C@H](CO)[C@@H](O[C@@H]3O[C@@H](C)[C@H](O)[C@@H](O)[C@H]3O)[C@@H]2O)[C@H](O)[C@H](O)[C@H]1O | > 100 | > 15.8 | –
C[C@@H]1O[C@@H](O[C@H]2[C@H](O[C@H]3CC[C@]4(C)[C@H]5CC=C6[C@@H]7CC(C)(C)CC[C@]7(C(=O)NCCCc7ccccc7)CC[C@@]6(C)[C@]5(C)CC[C@H]4C3(C)C)O[C@H](CO)[C@@H](O[C@@H]3O[C@@H](C)[C@H](O)[C@@H](O)[C@H]3O)[C@@H]2O)[C@H](O)[C@H](O)[C@H]1O | > 100 | > 7.66 | –
COc1ccccc1NC(=O)[C@]12CCC(C)(C)C[C@H]1C1=CC[C@@H]3[C@@]4(C)CC[C@H](O[C@@H]5O[C@H](CO)[C@@H](O[C@@H]6O[C@@H](C)[C@H](O)[C@@H](O)[C@H]6O)[C@H](O)[C@H]5O[C@@H]5O[C@@H](C)[C@H](O)[C@@H](O)[C@H]5O)C(C)(C)[C@@H]4CC[C@@]3(C)[C@]1(C)CC2 | 31.2 | 5.64 | –
C[C@@H]1O[C@@H](O[C@H]2[C@H](O[C@H]3CC[C@]4(C)[C@H]5CC=C6[C@@H]7CC(C)(C)CC[C@]7(C(=O)NCc7ccccc7Br)CC[C@@]6(C)[C@]5(C)CC[C@H]4C3(C)C)O[C@H](CO)[C@@H](O[C@@H]3O[C@@H](C)[C@H](O)[C@@H](O)[C@H]3O)[C@@H]2O)[C@H](O)[C@H](O)[C@H]1O | > 100 | > 8.51 | –
C[C@@H]1O[C@@H](O[C@H]2[C@H](O[C@H]3CC[C@]4(C)[C@H]5CC=C6[C@@H]7CC(C)(C)CC[C@]7(C(=O)OCc7ccccc7)CC[C@@]6(C)[C@]5(C)CC[C@H]4C3(C)C)O[C@H](CO)[C@@H](O[C@@H]3O[C@@H](C)[C@H](O)[C@@H](O)[C@H]3O)[C@@H]2O)[C@H](O)[C@H](O)[C@H]1O | 21.6 | 1.29 | –
O=C(/C=C/c1ccc(O)c2oc(-c3ccc(O)c(O)c3)cc12)O[C@H](Cc1ccc(O)c(O)c1)C(=O)O | > 100 | > 26 | –
C[C@@H]1O[C@@H](O[C@H]2[C@H](O[C@H]3CC[C@]4(C)[C@H]5CC=C6[C@@H]7CC(C)(C)CC[C@]7(C(=O)NCc7cccs7)CC[C@@]6(C)[C@]5(C)CC[C@H]4C3(C)C)O[C@H](CO)[C@@H](O[C@@H]3O[C@@H](C)[C@H](O)[C@@H](O)[C@H]3O)[C@@H]2O)[C@H](O)[C@H](O)[C@H]1O | 34.9 | 5.92 | –
C[C@@H]1O[C@@H](O[C@H]2[C@H](O[C@H]3CC[C@]4(C)[C@H]5CC=C6[C@@H]7CC(C)(C)CC[C@]7(C(=O)Nc7ccccc7Cl)CC[C@@]6(C)[C@]5(C)CC[C@H]4C3(C)C)O[C@H](CO)[C@@H](O[C@@H]3O[C@@H](C)[C@H](O)[C@@H](O)[C@H]3O)[C@@H]2O)[C@H](O)[C@H](O)[C@H]1O | 31.7 | 5.06 | –
